Rows were chosen to be rich in hits. Some 1.8% of all compounds tested hit in one or more screens of this group.
CCR6 antagonist = CCR6 (human) receptor antagonism; inhibition, % at 20 µM; P51684; 340,000 tested, 0.49% active; CHO-K1 CCR6 PathHunter beta-arrestin, luminescence, CCL20-stimulated;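 active = compounds whose inhibition of the agonist-driven luminescence signal at 20 µM reaches about 50%, limit read from the data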;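 note: cells stimulated with CCL20 at 14 nM final; plate controls were DMSO with CCL20 for no effect and DMSO without agonist for full effect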
B2AR ag = activates human beta-2 adrenergic receptor causing internalization. P07550. Am2.2-beta2AR cells, FAP receptor internalization, flow cytometry. response, % (test concentration not listed). 340,000 tested, 0.43% active;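 active = response above a set limit, near 3 SD of response in nonfluorescent compounds, cut at about 42% in these data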
EBI2 antag = blocks human EBI2 receptor beta-arrestin signaling; EBI2 beta-arrestin recruitment, luminescence, 7a,25-OHC stimulated; P32249; 360,000 tested, 0.81% active; inhibition, % at 5 µM; AID 651636; in the data active = inhibition above about 38%;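 note: enzyme fragment complementation signal reports receptor beta-arrestin coupling in cells; 0% = agonist plus DMSO wells and 100% = wells without agonist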
APJ antagonist = blocks the human apelin receptor APJ | CHO-K1 APJ beta-arrestin complementation, luminescence | inhibition, % at 20 µM | 330,000 tested, 0.32% active;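 active = inhibition above about 40% at 20 µM, limit read from the data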;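 note: cells challenged with 10 nM apelin-13 agonist together with compound; plate controls were apelin-13 plus DMSO wells for no effect and DMSO wells lacking apelin-13 for full effect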
APJ ag = activates the human apelin receptor APJ; 330,000 tested, 0.11% active; P35414; activation, % at 20 µM; CHO-K1 APJ PathHunter beta-arrestin, luminescence; 0% DMSO wells, 100% apelin;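 active = activation more than six SD over the plate average, tested at 20 µM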;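 note: 0% = DMSO alone and 100% = apelin-13 at 10 nM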
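Material: engineered CHO-K1 APJ arrestin reporter cells; amount: 1000 CHO-K1 reporter cells seeded per well; incubation: compound stimulation 90 min at 25 °C, detection 60 min; signal: luminescent beta-gal fragment complementation, chemiluminescent substrate; read-out basis: APJ agonist activity; controls: DMSO-only wells as negative, 10 nM Apelin-13 as positive control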
CXCR6 block = blocks human CXCR6 beta-arrestin recruitment; O00574; CHO-K1 PathHunter CXCR6 beta-arrestin, luminescence; inhibition, % at 20 µM; 360,000 tested, 0.36% active; AID 602244; in the data active = inhibition above about 34%, passing the limit was not always enough;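 note: antagonist mode with CXCL16 agonist at 10 nM final; 0% = 10 nM CXCL16 with DMSO and 100% = unstimulated wells without agonist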
Target sequence (O00574 whole entry, looked up): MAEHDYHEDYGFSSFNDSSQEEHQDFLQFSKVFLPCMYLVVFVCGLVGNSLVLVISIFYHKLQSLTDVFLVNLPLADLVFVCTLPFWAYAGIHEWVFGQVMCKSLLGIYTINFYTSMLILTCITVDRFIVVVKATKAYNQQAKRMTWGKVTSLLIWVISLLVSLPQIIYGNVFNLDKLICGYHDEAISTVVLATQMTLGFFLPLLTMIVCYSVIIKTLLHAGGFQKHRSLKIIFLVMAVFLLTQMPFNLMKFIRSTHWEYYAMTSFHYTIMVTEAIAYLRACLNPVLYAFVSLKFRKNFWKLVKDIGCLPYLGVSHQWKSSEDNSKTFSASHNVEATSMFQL
* marks the source's active call; other numbers are inactive results; · = not tested or not shown; ! = not confirmed by another sample.

SMILES	CCR6 antagonist	B2AR ag	EBI2 antag	APJ antagonist	APJ ag	CXCR6 block
CCC(/C=C1\Sc2ccc(OC)cc2N1CC)=C\c1sc2ccc(OC)cc2[n+]1CCCS(=O)(=O)[O-]	77*	-16	-10	18	-3	11
CCN(CC)c1ccc(Nc2nc(N3CCOCC3)c3ccccc3n2)cc1	-1	7	45*	-24	6	1
Cc1ccnc(N2C(=O)CSC2c2ccc(Cl)cc2)c1 (centres undefined)	14	-1	-1	4	-2	-1
CN(Cc1ccccc1)S(=O)(=O)c1ccc(NC(=S)NC(=O)C2CCCCC2)cc1	51*	-4	18	5	-4	33
COc1ccc(C(=O)NC(=S)Nc2cccnc2)cc1[N+](=O)[O-]	40	-15	6	7	-2	20
COc1ccc(CC2=CC(=O)c3ccccc3C2=O)cc1	38	56*	23	20	5	41*
Cc1ccc(NC(=O)c2cc([N+](=O)[O-])ccc2N2CCCC2)cc1	29	7	16	22	-3	5
Cc1ccc(-n2nc(C)c3c(C)c(CCC(=O)Nc4ccc(CN5CCCC5)cc4)c(C)nc32)cc1	52*	·	14	-4	0	-10
O=C(COc1ccccc1-c1ccccc1)NN=C1CCCC1	11	-7	-16	-1	-2	4
O=C(c1ccc2c(c1)CCC2)N1CCN(Cc2ccccc2)CC1	·	·	29	·	·	6
Cc1ccc(S(=O)(=O)c2nc(/C=C/c3ccccc3)oc2N2CCC(C(N)=O)CC2)cc1	·	·	1	·	·	5
CS/C(=N\S(=O)(=O)c1cccs1)Nc1ccc(Br)cc1F	9	59*!	-4	-9	-1	4
COCCN(CC(=O)NC1CCCCC1)C(=O)/C=C/C(=O)c1ccc(OC)cc1O	65*	91*	18	·	·	62*
COc1ccc(NC(=O)CN2CCN(S(=O)(=O)c3ccc(Cl)cc3)CC2)cc1Cl	10	5	38*	-15	2	-8
CCc1ccc(NC(=O)c2ccc3c(c2)C(=O)N(Cc2ccco2)C3=O)cc1	4	-5	84*	7	-3	7
CCSC1(SCC)N=C(N)C2(C#N)C(c3ccc(F)cc3)C12C#N (centres undefined)	37	25	-15	17	-4	67*
O=C(NNC(=O)c1cccs1)c1cccnc1	3	-1	-12	10	1	0
COc1ccc(CCNC(=O)CSc2cn(Cc3ccccc3)c3ccccc23)cc1OC	23	1	42	11	3	8
Cc1cc(S(=O)(=O)c2ccc(Cl)cc2)nc(S(=O)(=O)c2ccc(Cl)cc2)c1C#N	·	·	-12	·	·	75*
Cc1ccc([N+](=O)[O-])cc1N=Nc1c(C)[nH]n(C(N)=S)c1=O	21	3	-11	14	-1	5
O=C1c2ccccc2C(=O)c2c1ccc(C(=O)N1CCCCC1)c2NCCO	43	-5	29	-13	-1	10
CCCc1nc2ccccc2c(=O)n1-c1ccc(C(=O)OCC)cc1	11	4	-8	8	-1	-4
Cc1ccc(C)c(N2CCN(C(=O)c3cc4ccccn4n3)CC2)c1	8	-7	58*	5	1	4
Cc1cc(=O)cc(C)n1-c1ccccc1N	11	45*	-2	13	-1	-3
Cc1nc2c(Br)cc(Br)cc2cc1O	14	57*	-1	28	0	-6
SMILES	CCR6 antagonist	B2AR ag	EBI2 antag	APJ antagonist	APJ ag	CXCR6 block
COC(=O)C1=C(O)/C(=C\c2ccc(CNC(=O)C(=O)Nc3ccc(C)c(C)c3)o2)N=C1C	-21	70*	4	-5	-2	2
COc1ccc(-c2cc3c(o2)CCCC3OCCN2CCOCC2)cc1 (centres undefined)	·	·	-5	·	·	-9
C#CCOCCOCCOCCNc1nc(N2CCN(C(=O)[C@H](Cc3cc4ccccc4[nH]3)n3cc([C@@H](N)C(C)CC)nn3)CC2)nc(N2CCN(C(=O)[C@H](Cc3cc4ccccc4[nH]3)n3cc([C@@H](N)Cc4ccc(O)cc4)nn3)CC2)n1 (some centres undefined)	·	·	·	-58	-1	·
CN(C)C(=O)c1ccc(NC(=O)c2cc(-c3ccco3)nc3ccccc23)cc1	12	8	1	-32	2	14
CCn1c(O)c(N=NC(=O)c2ccc(CSc3nncn3C)cc2)c2ccccc21	-5	53*	6	4	-1	-5
Cc1cccc2c1-c1sc(C(=O)N3CCc4ccccc4C3)cc1CO2	9	-4	11	2	-2	-2
CC1=C(C(=O)OCc2cc(C)on2)N2C(=O)[C@@H](NC(=O)OCc3cc(C)on3)[C@H]2SC1	-3	-2	-6	7	-2	-2
CC1=C(C(=O)N(C(C)C)C(C)C)CC(CC(=O)NCc2ccco2)C(=O)N1Cc1ccccc1 (centres undefined)	·	·	-13	·	·	-8
Nc1ccc(S(=O)(=O)Nc2nc3ccccc3o2)cc1	12	-3	-1	0	2	-5
CCOC(=O)C1=C(O)/C(=C/c2ccc(CNC(=O)C(=O)Nc3ccc(C)cc3)o2)N=C1C	11	75*	-3	-19	1	3
O=C(/C(=C/c1ccc(Cl)cc1)c1nc2ccccc2[nH]1)c1ccccc1	18	40	50*	15	-1	12
CCc1ccc(OCC(=O)Nc2ccncc2)cc1	7	1	-6	10	0	7
Cc1ccccc1NC(=S)Nc1cccc2cnccc12	10	-4	-12	-42	16*	-8
COC(=O)C1=C(O)/C(=C\c2ccc(CNS(=O)(=O)c3ccccc3)o2)N=C1C	7	-2	-2	5	-3	2
C/C(CC(=O)Nc1ccc2c(c1)OCCO2)=N\NC(=O)c1ccccc1F	17	45*	-18	2	-3	6
O=C(NNC(=O)C12CC3CC(CC(C3)C1)C2)c1cnccn1	10	-4	4	3	-1	13
Cc1c(C(=O)Nc2ccccc2C(=O)N2CCOCC2)cccc1[N+](=O)[O-]	3	7	-9	6	-1	5
CCOc1ccc(S(=O)(=O)N2CCN(C(=O)CCOc3ccccc3C)CC2)cc1	12	-12	30	21	3	-2
O=C(NC(=S)Nc1ccccc1Br)c1ccc2c(c1)OCO2	25	-2	4	-19	-5	14
Cc1cccc2nc(CSc3nc4ccc([N+](=O)[O-])cc4[nH]3)c(Br)n12	52*	12	2	20	1	10
O=C(NC1CC1)c1cc(=S)[nH]c2ccccc12	4	2	-1	-9	2	-7
Cn1cccc1C(C#N)c1cccc(F)c1C#N (centres undefined)	55*	1	-11	34	-7	4

Assay outcomes as filed in PubChem.
